Data set [1] deals with Caco-2 cell monolayers. As to the kind of experiment: Dioxin transport and cellular association in dynamic gut-on-a-chip model. To be noted: 24 h; for Mass balance (sum of AP, BL compartments and cellular fraction): Chip, 0.2 ng/mL each congener, n = 3. The format is in vitro ADME, human. In outline: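 Caco-2 seeded at 75 000 cells per cm2 on a porous polyester membrane clamped between glass slides. Cells attached 72 h without flow, then both sides were perfused 7 days at 25 μL h−1 with 10 mM-bicarbonate DMEM+ at 37 °C. Apical medium then carried 17 congeners (0.2 ng mL−1 each, 1% DMSO) for 24 h. Compartment eluents, hexane rinses and trypsinised, freeze–thaw-lysed cells were analysed by GC-HRMS.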

Data set [2] deals with Caco-2 cell monolayers. As to the kind of experiment: Dioxin transport and cellular association in static Transwell model. The format is in vitro ADME, human. To be noted: 24 h; for Mass balance (sum of AP, BL compartments and cellular fraction): Transwell, 0.2 ng/mL mixture, n = 3. In outline:
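Caco-2 seeded at 40 000 cells per cm2 on 12-well polyester Transwell inserts (0.4 μm pores, 1.12 cm2) in DMEM+, with medium changed every other day for 21 days. Apical side received DMEM+ with 0.2 ng mL−1 dioxin mixture (1% DMSO); basolateral side received plain DMEM+; exposure 24 h. Both compartments' medium, hexane rinses and trypsinised, freeze–thaw-lysed cells were analysed by GC-HRMS.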

For data set [3] the following is noted: predicted; octanol/water; cited from earlier work.
Data set [4] deals with Caco-2 cell monolayer. To be noted: 24 h; 2.5 nM 2,3,7,8-TCDD; cited from earlier work.
The subject of data set [5] is Caco-2 cells. The following applies: 90 minutes exposure to 3.4 × 10^−2 μCi mL^−1 U-14C-TCDD; cited from earlier work.
For data set [6] the following is noted: cited from earlier work.
Setting [7] is: dynamic model (chip), 0.2 ng/mL.
[8] abbreviates: static model (Transwell), 0.2 ng/mL.

Where two headings read alike, the source gives them in different places.

Regarding `Clc1cc2c(c(Cl)c1Cl)Oc1c(Cl)c(Cl)c(Cl)c(Cl)c1O2` [1,2,3,4,6,7,8-HpCDD], the “Mass balance (sum of AP, BL compartments and cellular fraction)” value in data set [1] is reported as 97 ± 7%; in data set [2] it was 83 ± 2%.
For the molecule `Clc1cc2c(oc3c(Cl)c(Cl)c(Cl)c(Cl)c32)c(Cl)c1Cl` [1,2,3,4,6,7,8-HpCDF], the entries for the “Mass balance (sum of AP, BL compartments and cellular fraction)” value in data set [1] and in data set [2] were 97 ± 5% and 93 ± 1%, respectively. Further, the “log P” value in data set [3] is 7.9.
On to `Clc1cc2oc3c(Cl)c(Cl)c(Cl)c(Cl)c3c2c(Cl)c1Cl` [1,2,3,4,7,8,9-HpCDF], for which the “Mass balance (sum of AP, BL compartments and cellular fraction)” value in data set [1] was 97 ± 7%; in data set [2], 83 ± 2%.
Take `Clc1cc2oc3c(Cl)c(Cl)c(Cl)c(Cl)c3c2cc1Cl` [1,2,3,4,7,8-HxCDF]: the entries for the “Mass balance (sum of AP, BL compartments and cellular fraction)” value in data set [1] and in data set [2] were 97 ± 7% and 85 ± 2%, respectively. Also, the “log P” value in data set [3] is reported as 6.9.
Consider `Clc1cc2c(c(Cl)c1Cl)Oc1cc(Cl)c(Cl)c(Cl)c1O2` [1,2,3,6,7,8-HxCDD], for which the figures for the “Mass balance (sum of AP, BL compartments and cellular fraction)” value in data set [1] and in data set [2] were 92 ± 5% and 92 ± 1%, respectively. For the same molecule, in data set [3], the “log P” value was 7.4.
On to `Clc1cc2c(oc3cc(Cl)c(Cl)c(Cl)c32)c(Cl)c1Cl` [1,2,3,6,7,8-HxCDF], for which the results for the “Mass balance (sum of AP, BL compartments and cellular fraction)” value in data set [1] and in data set [2] were 94 ± 5% and 93 ± 1%, respectively. In addition, in data set [3], the “log P” value is listed as 6.9.
`Clc1cc2c(c(Cl)c1Cl)Oc1c(cc(Cl)c(Cl)c1Cl)O2` [1,2,3,7,8,9-HxCDD]: the entries for the “Mass balance (sum of AP, BL compartments and cellular fraction)” value in data set [1] and in data set [2] were 93 ± 5% and 93 ± 1%, respectively. In addition, the “Relative amount in the cellular fraction (of total exposure)” value (“Relative amount in the cellular fraction” below) in data set [1] (setting [7]) came out at 33%; in data set [2] (setting [8]), 22.5%. For the same molecule, in data set [3], the “log P” value was 7.4.
On to `Clc1cc2oc3cc(Cl)c(Cl)c(Cl)c3c2c(Cl)c1Cl` [1,2,3,7,8,9-HxCDF], for which the “Mass balance (sum of AP, BL compartments and cellular fraction)” value in data set [1] came out at 91 ± 6%; in data set [2], 84 ± 2%. For the same molecule, the “log P” value in data set [3] is on record as 7.4.
Consider `Clc1cc2c(oc3c(Cl)c(Cl)c(Cl)cc32)c(Cl)c1Cl` [2,3,4,6,7,8-HxCDF], for which the “Mass balance (sum of AP, BL compartments and cellular fraction)” value in data set [1] is listed as 97 ± 7%; in data set [2], 87 ± 2%. In addition, the “log P” value in data set [3] is 7.1.
Consider `Clc1cc2c(cc1Cl)Oc1cc(Cl)c(Cl)cc1O2` [2,3,7,8-TCDD, 2,3,7,8-tetrachlorodibenzo-p-dioxin], for which the “Mass balance (sum of AP, BL compartments and cellular fraction)” value in data set [1] is recorded as 85 ± 5%. In data set [1] (setting [7]), the “Relative amount in the cellular fraction” value was approximately 56% and the “Transport across the monolayer (basal side compared to total exposed amount)” value was 3%. In addition, the “Mass balance (sum of AP, BL compartments and cellular fraction)” value in data set [2] amounted to 81 ± 2%. In addition, in data set [2] (setting [8]), the “Relative amount in the cellular fraction” value is reported as “approximately 39%” and the “Transport across the monolayer (basal side compared to total exposed amount)” value was 3%. Moreover, in data set [4], the “Transported across the Caco-2 cell monolayer” value is recorded as 15%. Besides, in data set [5], the “Apical concentration transported to the basal compartment” value was “less than 1.5%” and the Steady-state cellular association entry was “approximately 13%”.
On to `Clc1ccc(-c2cc(Cl)c(Cl)cc2Cl)cc1Cl` [#118], for which the “log P” value in data set [6] is more than 5.
As to `Clc1cc(Cl)c(-c2cc(Cl)c(Cl)cc2Cl)cc1Cl` [#153], the “log P” value in data set [6] is more than 5.
Turning to `Clc1cc(Cl)c(-c2cc(Cl)c(Cl)c(Cl)c2Cl)cc1Cl` [#180], the “log P” value in data set [6] was more than 5.
Regarding `Clc1ccc(Cl)c(-c2cc(Cl)ccc2Cl)c1` [PCB#52], in data set [6], the “log P” value was more than 5.

The values above are taken from paper PMC9086222 (RSC Advances, 2018).
